{"source": "ChEMBL document CHEMBL4038305", "about": "“Benzoxaborole Antimalarial Agents. Part 5. Lead Optimization of Novel Amide Pyrazinyloxy Benzoxaboroles and Identification of a Preclinical Candidate” (J Med Chem, 2017)", "key": {"Plasmodium berghei [1]": {"test_system": "Plasmodium berghei", "test": "Antimalarial activity against Plasmodium berghei infected in Swiss Webster mouse assessed as mouse survival rate at 0.3 mg/kg administered once daily via oral gavage for 4 consecutive days beginning 1 hr after infection measured on day 4 post infection relative to control", "format": "functional", "procedure,_shortened": "(§1)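 Mice given an intraperitoneal injection of P. berghei-infected erythrocytes taken from a previously infected animal. Oral dosing once daily for 4 consecutive days, starting 1 h after infection. Vehicle: polyethylene glycol 300/propylene glycol/water (weight ratio 55/25/20). Percent survival recorded daily from day 4 to day 20. Chloroquine 30 mg/kg and vehicle-only groups served as controls.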"}, "Plasmodium berghei [2]": {"test_system": "Plasmodium berghei", "test": "Antimalarial activity against Plasmodium berghei infected in Swiss Webster mouse assessed as mouse survival rate at 1 mg/kg administered once daily via oral gavage for 4 consecutive days beginning 1 hr after infection measured on day 7 post infection relative to control", "format": "functional", "procedure,_shortened": "as §1"}, "Plasmodium berghei [3]": {"test_system": "Plasmodium berghei", "test": "Antimalarial activity against Plasmodium berghei infected in Swiss Webster mouse assessed as mouse survival rate at 0.3 mg/kg administered once daily via oral gavage for 4 consecutive days beginning 1 hr after infection measured on day 7 post infection relative to control", "format": "functional", "procedure,_shortened": "as §1"}, "Plasmodium berghei [4]": {"test_system": "Plasmodium berghei", "test": "Antimalarial activity against Plasmodium berghei infected in Swiss Webster mouse assessed as mouse survival rate at 3 mg/kg administered once daily via oral gavage for 4 consecutive days beginning 1 hr after infection measured on day 8 post infection relative to control", "format": "functional", "procedure,_shortened": "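P. berghei-infected erythrocytes taken from a previously infected mouse were injected intraperitoneally. Oral dosing, once daily for 4 consecutive days, began 1 h after infection, in polyethylene glycol 300/propylene glycol/water (55/25/20 by weight). Chloroquine at 30 mg/kg was the positive control, with a vehicle-only group. Percent survival was recorded daily from day 4 to day 20.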"}, "[5]": {"test": "Tmax in Sprague-Dawley rat plasma at 5 mg/kg, po via gavage by HPLC/MS analysis", "format": "ADME, organism-based"}, "[6]": {"test": "Tmax in Beagle dog plasma at 5 mg/kg, po via gavage by HPLC/MS analysis", "format": "ADME, organism-based, Canis lupus familiaris"}, "[7]": {"test": "Terminal half life in Sprague-Dawley rat at 5 mg/kg, po via gavage by HPLC/MS analysis", "format": "ADME, organism-based", "conditions": "in vivo, read-out: beta t1/2 (converted)"}, "[8]": {"test": "Clearance in Beagle dog at 5 mg/kg, iv by HPLC/MS analysis", "format": "ADME, organism-based, Canis lupus familiaris", "conditions": "in vivo", "procedure,_shortened": "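Female CD-1 mice, male SD rats and beagle dogs received 5 mg/kg either iv or by oral gavage. Vehicle was PEG 300/propylene glycol/water (55/25/20, pH 6). Blood was sampled and drug measured by HPLC-MS/MS.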"}, "[9]": {"test": "AUC (0 to infinity) in Sprague-Dawley rat at 5 mg/kg, iv by HPLC/MS analysis", "format": "ADME, organism-based", "parameters": "dose 5 mg/kg, route intravenous, time infinity", "conditions": "in vivo"}, "[10]": {"test": "Terminal half life in Sprague-Dawley rat at 5 mg/kg, iv by HPLC/MS analysis", "format": "ADME, organism-based", "conditions": "in vivo, read-out: beta t1/2 (converted)"}, "Plasmodium falciparum [11]": {"test_system": "Plasmodium falciparum", "test": "Antimalarial activity against Plasmodium falciparum K1 infected in human erythrocytes assessed as reduction in [3H]-hypoxanthine incorporation preincubated for 24 hrs followed by [3H]-hypoxanthine addition measured after 24 hrs by scintillation counting method", "format": "functional, cell-based"}, "Plasmodium falciparum [12]": {"test_system": "Plasmodium falciparum", "test": "Antimalarial activity against intraerythrocytic stage of Plasmodium falciparum assessed as time required for maximal killing effect at 100 times IC50 preincubated for 24 hrs followed by [3H]-hypoxanthine addition measured after 24 hrs by scintillation counting method", "format": "functional", "procedure,_shortened": "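In vitro P. falciparum parasite reduction ratio assay run at 10×, 30× and 100× IC50. Derived parameters: lag phase (time to maximal killing), PRR (parasites killed per life cycle) and PCT99.9% (time to clear 99.9% of the initial parasite population).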"}, "Salmonella typhimurium [13]": {"test_system": "Salmonella typhimurium", "test": "Genotoxicity in Salmonella typhimurium TA98 assessed as number of revertants per plate at 150 ug/plate in absence of rat liver S9 fraction by Ames test (reference value: 14 +/- 6)", "format": "toxicity", "conditions": "salmonella enterica subsp. enterica serovar typhimurium"}, "Salmonella typhimurium [14]": {"test_system": "Salmonella typhimurium", "test": "Genotoxicity in Salmonella typhimurium TA98 assessed as number of revertants per plate at 1500 ug/plate in absence of rat liver S9 fraction by Ames test (reference value: 14 +/- 6)", "format": "toxicity", "conditions": "salmonella enterica subsp. enterica serovar typhimurium"}, "Salmonella typhimurium [15]": {"test_system": "Salmonella typhimurium", "test": "Genotoxicity in Salmonella typhimurium TA98 assessed as number of revertants per plate at 150 ug/plate in presence of rat liver S9 fraction by Ames test (reference value: 19 +/- 8)", "format": "toxicity", "conditions": "salmonella enterica subsp. enterica serovar typhimurium"}, "Salmonella typhimurium [16]": {"test_system": "Salmonella typhimurium", "test": "Genotoxicity in Salmonella typhimurium TA100 assessed as number of revertants per plate at 500 ug/plate in absence of rat liver S9 fraction by Ames test (reference value: 154 +/- 9)", "format": "toxicity", "conditions": "salmonella enterica subsp. enterica serovar typhimurium"}, "Salmonella typhimurium [17]": {"test_system": "Salmonella typhimurium", "test": "Genotoxicity in Salmonella typhimurium TA1535 assessed as number of revertants per plate at 50 ug/plate in presence of rat liver S9 fraction by Ames test (reference value: 10)", "format": "toxicity", "conditions": "salmonella enterica subsp. enterica serovar typhimurium"}, "Salmonella typhimurium [18]": {"test_system": "Salmonella typhimurium", "test": "Genotoxicity in Salmonella typhimurium TA1537 assessed as number of revertants per plate at 500 ug/plate in absence of rat liver S9 fraction by Ames test (reference value: 19 +/- 9)", "format": "toxicity", "conditions": "salmonella enterica subsp. enterica serovar typhimurium"}, "Salmonella typhimurium [19]": {"test_system": "Salmonella typhimurium", "test": "Genotoxicity in Salmonella typhimurium TA1537 assessed as number of revertants per plate at 50 ug/plate in presence of rat liver S9 fraction by Ames test (reference value: 11 +/- 4)", "format": "toxicity", "conditions": "salmonella enterica subsp. enterica serovar typhimurium"}, "Salmonella typhimurium [20]": {"test_system": "Salmonella typhimurium", "test": "Genotoxicity in Salmonella typhimurium TA1537 assessed as number of revertants per plate at 150 ug/plate in presence of rat liver S9 fraction by Ames test (reference value: 11 +/- 4)", "format": "toxicity", "conditions": "salmonella enterica subsp. enterica serovar typhimurium"}, "Salmonella typhimurium [21]": {"test_system": "Salmonella typhimurium", "test": "Genotoxicity in Salmonella typhimurium TA1537 assessed as number of revertants per plate at 1500 ug/plate in presence of rat liver S9 fraction by Ames test (reference value: 11 +/- 4)", "format": "toxicity", "conditions": "salmonella enterica subsp. enterica serovar typhimurium"}, "Lymphocyte [22]": {"test_system": "Lymphocyte", "test": "Genotoxicity in human lymphocytes assessed as replication index at 160 ug/mL after 3 hrs in absence of rat liver S9 fraction by micronucleus assay relative to control", "format": "toxicity, cell-based", "procedure,_shortened": "(§2)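 Human lymphocytes exposed for 3 h with or without rat liver S9, or 28 h without S9, with 1% DMSO as vehicle control. Replication index = (binucleated + 2 × multinucleated cells)/total cells. Cytotoxicity (%) = 100 − (RI treated/RI vehicle) × 100.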"}, "Escherichia coli [23]": {"test_system": "Escherichia coli", "test": "Genotoxicity in Escherichia coli WP2uvrA assessed as number of revertants per plate at 50 ug/plate in absence of rat liver S9 fraction by Ames test (reference value: 45 +/- 9)", "format": "toxicity"}, "Escherichia coli [24]": {"test_system": "Escherichia coli", "test": "Genotoxicity in Escherichia coli WP2uvrA assessed as number of revertants per plate at 1.5 ug/plate in presence of rat liver S9 fraction by Ames test (reference value: 42 +/- 6)", "format": "toxicity"}, "Lymphocyte [25]": {"test_system": "Lymphocyte", "test": "Genotoxicity in human lymphocytes assessed as replication index at 355.15 ug/mL after 3 hrs in presence of rat liver S9 fraction by micronucleus assay relative to control", "format": "toxicity, cell-based", "conditions": "s9, 3 h", "procedure,_shortened": "as §2"}, "Lymphocyte [26]": {"test_system": "Lymphocyte", "test": "Genotoxicity in human lymphocytes assessed as replication index at 80 ug/mL after 28 hrs in absence of rat liver S9 fraction by micronucleus assay relative to control", "format": "toxicity, cell-based", "procedure,_shortened": "as §2"}, "Lymphocyte [27]": {"test_system": "Lymphocyte", "test": "Genotoxicity in human lymphocytes assessed as replication index at 40 ug/mL after 28 hrs in absence of rat liver S9 fraction by micronucleus assay relative to control", "format": "toxicity, cell-based", "procedure,_shortened": "as §2"}, "Lymphocyte [28]": {"test_system": "Lymphocyte", "test": "Genotoxicity in human lymphocytes at 0.5 to 355 ug/mL after 3 to 28 hrs in absence of rat liver S9 fraction by micronucleus assay", "format": "toxicity, cell-based"}, "Plasmodium berghei [29]": {"test_system": "Plasmodium berghei", "test": "Antimalarial activity against Plasmodium berghei infected in Swiss Webster mouse assessed as mouse survival rate at 11 mg/kg administered once daily via oral gavage for 4 consecutive days beginning 1 hr after infection measured on day 12 post infection relative to control", "format": "functional", "procedure,_shortened": "as §1"}}}
{"molecule": "Cc1c(Oc2cnc(C(=O)NC(C)CO)cn2)ccc2c1B(O)OC2", "note": "(centres undefined)", "values": [{"measurement": "survival at 0.3 mg/kg", "setting": "Plasmodium berghei [1]", "value": 100, "unit": "%"}, {"measurement": "survival at 1 mg/kg", "setting": "Plasmodium berghei [2]", "value": 20, "unit": "%"}, {"measurement": "survival at 0.3 mg/kg", "setting": "Plasmodium berghei [3]", "value": 20, "unit": "%"}, {"measurement": "survival at 3 mg/kg", "setting": "Plasmodium berghei [4]", "value": 0, "unit": "%"}]}
{"molecule": "Cc1c(Oc2cnc(C(=O)N3CC(C)(O)C3)cn2)ccc2c1B(O)OC2", "values": [{"measurement": "Tmax", "setting": "[5]", "value": 3.5, "unit": "h"}, {"measurement": "Tmax", "setting": "[6]", "value": 1.2, "unit": "h"}, {"measurement": "half-life", "setting": "[7]", "value": 5.2, "unit": "h"}, {"measurement": "clearance", "setting": "[8]", "value": 0.505, "unit": "mL/min/kg"}, {"measurement": "AUC(0-inf)", "setting": "[9]", "value": 21700, "unit": "ng·h/mL"}, {"measurement": "half-life", "setting": "[10]", "value": 4.6, "unit": "h"}, {"measurement": "IC50", "setting": "Plasmodium falciparum [11]", "value": 0.062, "unit": "µM"}, {"measurement": "Time", "setting": "Plasmodium falciparum [12]", "value": 0, "unit": "h"}, {"measurement": "Activity", "setting": "Salmonella typhimurium [13]", "value": 13}, {"measurement": "Activity", "setting": "Salmonella typhimurium [14]", "value": 13}, {"measurement": "Activity", "setting": "Salmonella typhimurium [15]", "value": 10}, {"measurement": "Activity", "setting": "Salmonella typhimurium [16]", "value": 155}, {"measurement": "Activity", "setting": "Salmonella typhimurium [17]", "value": 11}, {"measurement": "Activity", "setting": "Salmonella typhimurium [18]", "value": 14}, {"measurement": "Activity", "setting": "Salmonella typhimurium [19]", "value": 9}, {"measurement": "Activity", "setting": "Salmonella typhimurium [20]", "value": 12}, {"measurement": "Activity", "setting": "Salmonella typhimurium [21]", "value": 8}, {"measurement": "Activity", "setting": "Lymphocyte [22]", "value": 2, "unit": "%"}, {"measurement": "Activity", "setting": "Escherichia coli [23]", "value": 35}, {"measurement": "Activity", "setting": "Escherichia coli [24]", "value": 39}, {"measurement": "Activity", "setting": "Lymphocyte [25]", "value": 7, "unit": "%"}, {"measurement": "Activity", "setting": "Lymphocyte [26]", "value": 7, "unit": "%"}, {"measurement": "Activity", "setting": "Lymphocyte [27]", "value": 7, "unit": "%"}]}
{"molecule": "Cc1c(Oc2cnc(C(=O)NCCO)cn2)ccc2c1B(O)OC2", "values": [{"measurement": "Activity", "setting": "Lymphocyte [28]", "value": "Non-Toxic"}]}
{"molecule": "Cc1c(Oc2cnc(C(=O)N3CC(O)(C(C)C)C3)cn2)ccc2c1B(O)OC2", "values": [{"measurement": "survival at 11 mg/kg", "setting": "Plasmodium berghei [29]", "value": 20, "unit": "%"}]}
